From ChEMBL document CHEMBL5678806, “NMS-P937, an orally available, specific small-molecule polo-like kinase 1 inhibitor with antitumor activity in solid and hematologic malignancies” (Mol Cancer Ther, 2012)

Key:
[1] = Half-life in Beagle dog at 5 mg/kg, iv by LC-MS analysis; type: ADME, organism-based, Canis lupus familiaris; conditions: in vivo
[2] = target: Tyrosine-protein kinase Mer (Homo sapiens) (UniProt Q12866); test: Inhibition of N-terminal GST-tagged recombinant human Mer (557 to 882 residues) expressed in baculovirus infected Sf21 cells assessed as residual activity at 1 uM relative to control
[3] = Oral bioavailability in Beagle dog at 5 mg/kg by LC-MS analysis; type: ADME, organism-based, Canis lupus familiaris; conditions: in vivo
[4] = target: CDK6/cyclin D3 (Homo sapiens) (UniProt P30281+Q00534); test: Inhibition of N-terminal His6-tagged full-length human CDK6/N-terminal GST-tagged full-length human cyclinD3 expressed in Sf21 cells assessed as residual activity at 0.1 uM relative to control
[5] = tested on: LS174T; test: Antiproliferative activity against human LS174T cells assessed as inhibition of cell growth incubated for 72 hrs by cell-titer glo assay; type: functional, cell-based
Method in brief: (§1)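 Cells seeded at 10,000–30,000/cm² (adherent) or 100,000/mL (nonadherent) in medium with 10% fetal calf serum; after 24 h, treated in duplicate with serial dilutions for 72 h. Viable cell number read by CellTiter-Glo luminescence; IC50 from sigmoidal fit; at least two independent experiments.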

[6] = target: Serine/threonine-protein kinase TBK1 (Homo sapiens) (UniProt Q9UHD2); test: Inhibition of N-terminal His6-tagged recombinant full-length human TBK1 expressed in baculovirus infected Sf21 cells assessed as residual activity at 1 uM relative to control
[7] = Cmax in nu/nu mouse at 10 mg/kg, po by LC-MS analysis; type: ADME, organism-based; conditions: in vivo
[8] = target: Mitogen-activated protein kinase 11 (Homo sapiens) (UniProt Q15759); test: Inhibition of N-terminal GST fusion protein corresponding to full-length human SAPK2b expressed in E. coli assessed as residual activity at 1 uM relative to control
[9] = target: Mitogen-activated protein kinase 1 (Homo sapiens, UniProt P28482); test: Inhibition of ERK2 (unknown origin) in presence of [gamma-33P]ATP
[10] = tested on: ACHN; test: Antiproliferative activity against human ACHN cells assessed as inhibition of cell growth incubated for 72 hrs by cell-titer glo assay; type: functional, cell-based
Method in brief: (§2)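 Cells seeded 10,000–30,000/cm² (adherent) or 100,000/mL (suspension) in medium with 10% fetal calf serum; after 24 h treated in duplicate with serial dilutions for 72 h. Viable cells read by CellTiter-Glo luminescence; IC50 from sigmoidal fit; at least two independent experiments.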

[11] = tested on: EVSA-T; test: Antiproliferative activity against human EVSA-T cells assessed as inhibition of cell growth incubated for 72 hrs by cell-titer glo assay; type: functional, cell-based; method in brief: as §2
[12] = Volume of distribution at steady state in male cynomolgus monkey at 5 mg/kg, iv by LC-MS analysis; type: ADME, organism-based, Macaca fascicularis; conditions: in vivo, read-out: Vdss
[13] = tested on: HT-29; test: Antiproliferative activity against human HT-29 cells assessed as inhibition of cell growth incubated for 72 hrs by cell-titer glo assay; type: functional, cell-based; conditions: HT-29, 72 h; method in brief: as §1
[14] = Clearance in nu/nu mouse at 10 mg/kg, iv by LC-MS analysis; type: ADME, organism-based; conditions: in vivo
[15] = tested on: NCI-H82; test: Antiproliferative activity against human NCI-H82 cells assessed as inhibition of cell growth incubated for 72 hrs by cell-titer glo assay; type: functional, cell-based; conditions: NCI-H82, 72 h
Method in brief: (§3)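 Cells from ATCC or ECACC, kept in supplier-recommended medium with 1% penicillin-streptomycin at 37°C, 5% CO₂. Seeded at 10,000–30,000/cm² (adherent) or 100,000/mL (nonadherent) in medium with 10% fetal calf serum. Dosed after 24 h in duplicate with serial dilutions. Viable cells read by CellTiter-Glo 72 h later. IC50 from sigmoidal fit. At least two independent experiments.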

[16] = AUC in male cynomolgus monkey at 5 mg/kg, iv by LC-MS analysis; type: ADME, organism-based, Macaca fascicularis; conditions: in vivo
[17] = target: MAP kinase-activated protein kinase 5 (Homo sapiens) (UniProt Q8IW41); test: Inhibition of N-terminal His6-tagged recombinant human full-length PRAK expressed in baculovirus infected Sf21 cells assessed as residual activity at 0.1 uM relative to control
[18] = tested on: SAOS-2; test: Antiproliferative activity against human SAOS-2 cells assessed as inhibition of cell growth incubated for 72 hrs by cell-titer glo assay; type: functional, cell-based; conditions: SAOS-2, 72 h; method in brief: as §3
[19] = target: Tyrosine-protein kinase BTK (Homo sapiens) (UniProt Q06187); test: Inhibition of N-terminal His6-tagged recombinant full-length human BTK expressed in baculovirus infected Sf21 cells assessed as residual activity at 1 uM relative to control
[20] = target: Serine/threonine-protein kinase PLK3 (Homo sapiens) (UniProt Q9H4B4); test: Inhibition of PLK3 (unknown origin) at 10 micromol/L in presence of [gamma-33P]ATP relative to control; conditions: dose 10.0 µmol/L
[21] = tested on: HCC1937; test: Antiproliferative activity against human HCC1937 cells assessed as inhibition of cell growth incubated for 72 hrs by cell-titer glo assay; type: functional, cell-based; conditions: HCC1937, 72 h; method in brief: as §1
[22] = target: Ribosomal protein S6 kinase beta-1 (Homo sapiens) (UniProt P23443); test: Inhibition of N-terminal His6-tagged recombinant p70S6K (1 to 421 residues) (unknown origin) expressed in baculovirus infected Sf21 cells assessed as residual activity at 1 uM relative to control
[23] = target: High affinity nerve growth factor receptor (Homo sapiens, UniProt P04629); test: Inhibition of TRKA (unknown origin) in presence of [gamma-33P]ATP
[24] = tested on: BT-474; test: Antiproliferative activity against human BT-474 cells assessed as inhibition of cell growth incubated for 72 hrs by cell-titer glo assay; type: functional, cell-based; conditions: BT-474, 72 h; method in brief: as §2
[25] = tested on: SK-BR-3; test: Antiproliferative activity against human SK-BR-3 cells assessed as inhibition of cell growth incubated for 72 hrs by cell-titer glo assay; type: functional, cell-based; conditions: SK-BR-3, 72 h
[26] = tested on: NCI-H838; test: Antiproliferative activity against human NCI-H838 cells assessed as inhibition of cell growth incubated for 72 hrs by cell-titer glo assay; type: functional, cell-based; conditions: NCI-H838, 72 h; method in brief: as §3
[27] = Inhibition of CDK2/CycA (unknown origin) in presence of [gamma-33P]ATP; set-up: species or system Homo sapiens
[28] = tested on: BXPC-3; test: Antiproliferative activity against human BXPC-3 cells assessed as inhibition of cell growth incubated for 72 hrs by cell-titer glo assay; type: functional, cell-based; conditions: BXPC-3, 72 h; method in brief: as §2
[29] = tested on: RS4-11; test: Antiproliferative activity against human RS4-11 cells assessed as inhibition of cell growth incubated for 72 hrs by cell-titer glo assay; type: functional, cell-based; conditions: RS4-11, 72 h; method in brief: as §3
[30] = tested on: LP-1; test: Antiproliferative activity against human LP-1 cells assessed as inhibition of cell growth incubated for 72 hrs by cell-titer glo assay; type: functional, cell-based; conditions: LP-1, 72 h; method in brief: as §1
[31] = tested on: SNB-19; test: Antiproliferative activity against human SNB-19 cells assessed as inhibition of cell growth incubated for 72 hrs by cell-titer glo assay; type: functional, cell-based; conditions: SNB-19, 72 h
[32] = tested on: U2OS; test: Induction of apoptosis in human U2OS cells assessed as colocalization of cells by measuring activation of caspase 3 incubated for 24 hrs by DRAQ 5 staining based high content imaging assay relative to control; type: functional

Mitogen-activated protein kinase 11 (Homo sapiens), sequence (Q15759 whole entry, the tested form may be a part): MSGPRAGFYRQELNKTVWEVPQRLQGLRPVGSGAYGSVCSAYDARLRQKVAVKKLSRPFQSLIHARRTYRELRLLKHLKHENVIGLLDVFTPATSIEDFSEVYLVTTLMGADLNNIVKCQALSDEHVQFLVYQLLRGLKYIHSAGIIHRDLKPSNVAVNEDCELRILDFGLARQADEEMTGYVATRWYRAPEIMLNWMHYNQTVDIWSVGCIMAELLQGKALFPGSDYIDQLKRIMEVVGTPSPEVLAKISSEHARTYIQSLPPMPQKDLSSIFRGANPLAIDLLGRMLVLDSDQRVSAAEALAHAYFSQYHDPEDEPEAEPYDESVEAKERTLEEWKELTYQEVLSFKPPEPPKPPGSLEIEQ
Tyrosine-protein kinase BTK (Homo sapiens), sequence (Q06187 whole entry): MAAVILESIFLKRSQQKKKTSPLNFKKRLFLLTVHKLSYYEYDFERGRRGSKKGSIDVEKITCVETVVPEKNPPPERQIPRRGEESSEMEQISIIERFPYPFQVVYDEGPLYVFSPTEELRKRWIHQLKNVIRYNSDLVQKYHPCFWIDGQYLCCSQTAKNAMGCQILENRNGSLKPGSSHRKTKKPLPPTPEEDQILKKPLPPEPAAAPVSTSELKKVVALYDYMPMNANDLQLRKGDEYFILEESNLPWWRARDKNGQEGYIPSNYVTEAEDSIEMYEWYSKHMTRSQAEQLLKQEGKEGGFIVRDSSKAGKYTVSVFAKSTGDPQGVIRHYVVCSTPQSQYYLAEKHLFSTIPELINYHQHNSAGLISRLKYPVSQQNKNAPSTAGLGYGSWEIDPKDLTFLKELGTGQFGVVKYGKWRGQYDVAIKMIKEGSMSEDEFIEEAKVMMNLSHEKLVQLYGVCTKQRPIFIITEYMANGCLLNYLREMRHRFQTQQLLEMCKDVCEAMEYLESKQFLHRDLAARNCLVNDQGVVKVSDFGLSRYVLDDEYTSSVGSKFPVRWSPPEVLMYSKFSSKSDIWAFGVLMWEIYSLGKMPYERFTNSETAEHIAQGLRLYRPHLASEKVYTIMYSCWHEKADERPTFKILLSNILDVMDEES
Tyrosine-protein kinase Mer (Homo sapiens), sequence (Q12866 whole entry, the tested form may be a part): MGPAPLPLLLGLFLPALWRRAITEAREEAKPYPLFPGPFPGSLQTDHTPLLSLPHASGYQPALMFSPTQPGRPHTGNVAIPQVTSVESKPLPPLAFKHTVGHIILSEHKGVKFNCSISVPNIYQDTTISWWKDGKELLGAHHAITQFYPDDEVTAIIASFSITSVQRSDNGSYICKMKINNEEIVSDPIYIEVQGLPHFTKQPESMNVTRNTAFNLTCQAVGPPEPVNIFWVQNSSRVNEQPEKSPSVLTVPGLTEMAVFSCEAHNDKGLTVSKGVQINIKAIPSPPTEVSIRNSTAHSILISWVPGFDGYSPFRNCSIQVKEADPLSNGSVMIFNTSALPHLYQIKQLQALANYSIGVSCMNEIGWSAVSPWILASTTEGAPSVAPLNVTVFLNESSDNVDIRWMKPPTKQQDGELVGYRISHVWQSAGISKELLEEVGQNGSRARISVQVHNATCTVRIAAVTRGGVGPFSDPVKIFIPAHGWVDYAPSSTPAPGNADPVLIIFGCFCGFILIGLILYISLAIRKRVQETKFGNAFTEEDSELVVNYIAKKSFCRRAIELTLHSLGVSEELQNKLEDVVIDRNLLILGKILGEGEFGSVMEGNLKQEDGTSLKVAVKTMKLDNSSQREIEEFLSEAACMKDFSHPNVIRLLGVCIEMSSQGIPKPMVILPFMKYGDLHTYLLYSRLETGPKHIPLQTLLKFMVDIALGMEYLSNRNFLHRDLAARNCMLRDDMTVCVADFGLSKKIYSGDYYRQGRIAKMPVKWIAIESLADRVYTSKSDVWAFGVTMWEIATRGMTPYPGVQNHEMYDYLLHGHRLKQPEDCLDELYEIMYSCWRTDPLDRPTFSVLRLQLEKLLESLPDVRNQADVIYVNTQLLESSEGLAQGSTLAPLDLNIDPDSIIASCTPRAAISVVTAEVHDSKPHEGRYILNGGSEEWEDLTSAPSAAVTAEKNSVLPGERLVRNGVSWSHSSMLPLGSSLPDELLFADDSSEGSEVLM
Ribosomal protein S6 kinase beta-1 (Homo sapiens), sequence (P23443 whole entry, looked up, the tested form may be a part): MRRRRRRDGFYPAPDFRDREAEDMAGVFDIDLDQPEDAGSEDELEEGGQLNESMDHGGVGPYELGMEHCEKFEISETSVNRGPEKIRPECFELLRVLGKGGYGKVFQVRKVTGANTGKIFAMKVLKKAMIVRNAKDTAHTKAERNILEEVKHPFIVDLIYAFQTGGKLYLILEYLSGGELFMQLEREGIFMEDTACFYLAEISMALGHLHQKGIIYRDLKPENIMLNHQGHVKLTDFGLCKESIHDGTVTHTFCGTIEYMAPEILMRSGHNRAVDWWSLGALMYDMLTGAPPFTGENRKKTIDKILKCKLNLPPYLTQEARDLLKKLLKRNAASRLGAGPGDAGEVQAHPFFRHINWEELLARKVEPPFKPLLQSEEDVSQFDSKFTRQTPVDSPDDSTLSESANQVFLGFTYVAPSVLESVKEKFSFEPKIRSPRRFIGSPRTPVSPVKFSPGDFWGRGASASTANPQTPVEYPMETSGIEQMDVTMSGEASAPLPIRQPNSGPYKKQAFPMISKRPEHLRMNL
Serine/threonine-protein kinase TBK1 (Homo sapiens), sequence (Q9UHD2 whole entry): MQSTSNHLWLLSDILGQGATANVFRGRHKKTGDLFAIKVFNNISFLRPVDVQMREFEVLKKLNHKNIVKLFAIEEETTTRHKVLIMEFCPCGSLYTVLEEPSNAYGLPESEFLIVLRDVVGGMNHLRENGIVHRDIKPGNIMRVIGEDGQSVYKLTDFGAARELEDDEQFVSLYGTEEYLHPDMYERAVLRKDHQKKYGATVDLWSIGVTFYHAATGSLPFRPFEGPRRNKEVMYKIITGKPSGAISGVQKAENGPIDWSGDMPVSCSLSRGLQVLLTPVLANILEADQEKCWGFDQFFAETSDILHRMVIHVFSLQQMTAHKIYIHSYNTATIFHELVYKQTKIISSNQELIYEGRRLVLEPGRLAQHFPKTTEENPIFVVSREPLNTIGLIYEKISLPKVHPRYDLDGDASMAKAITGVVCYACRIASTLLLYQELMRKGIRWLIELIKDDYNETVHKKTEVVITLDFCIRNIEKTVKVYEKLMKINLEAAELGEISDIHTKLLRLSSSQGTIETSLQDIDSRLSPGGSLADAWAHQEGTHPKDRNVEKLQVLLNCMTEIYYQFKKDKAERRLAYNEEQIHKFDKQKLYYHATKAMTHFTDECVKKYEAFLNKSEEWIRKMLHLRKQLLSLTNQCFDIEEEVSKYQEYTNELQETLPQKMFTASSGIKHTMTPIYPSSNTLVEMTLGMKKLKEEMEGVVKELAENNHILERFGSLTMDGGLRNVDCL
MAP kinase-activated protein kinase 5 (Homo sapiens), sequence (Q8IW41 whole entry): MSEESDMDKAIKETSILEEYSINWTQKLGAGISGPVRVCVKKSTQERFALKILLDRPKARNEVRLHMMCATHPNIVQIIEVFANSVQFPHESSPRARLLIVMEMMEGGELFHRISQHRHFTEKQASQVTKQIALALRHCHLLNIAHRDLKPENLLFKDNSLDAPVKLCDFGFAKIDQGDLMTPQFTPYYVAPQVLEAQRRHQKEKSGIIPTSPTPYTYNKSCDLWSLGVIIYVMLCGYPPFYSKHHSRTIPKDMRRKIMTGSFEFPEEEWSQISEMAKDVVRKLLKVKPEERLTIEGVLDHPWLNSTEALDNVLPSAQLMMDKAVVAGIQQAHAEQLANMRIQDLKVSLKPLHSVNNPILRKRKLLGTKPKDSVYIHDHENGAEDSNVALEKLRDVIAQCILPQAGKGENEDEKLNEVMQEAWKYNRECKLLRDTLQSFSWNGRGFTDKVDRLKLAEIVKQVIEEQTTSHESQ
High affinity nerve growth factor receptor, sequence (P04629 whole entry): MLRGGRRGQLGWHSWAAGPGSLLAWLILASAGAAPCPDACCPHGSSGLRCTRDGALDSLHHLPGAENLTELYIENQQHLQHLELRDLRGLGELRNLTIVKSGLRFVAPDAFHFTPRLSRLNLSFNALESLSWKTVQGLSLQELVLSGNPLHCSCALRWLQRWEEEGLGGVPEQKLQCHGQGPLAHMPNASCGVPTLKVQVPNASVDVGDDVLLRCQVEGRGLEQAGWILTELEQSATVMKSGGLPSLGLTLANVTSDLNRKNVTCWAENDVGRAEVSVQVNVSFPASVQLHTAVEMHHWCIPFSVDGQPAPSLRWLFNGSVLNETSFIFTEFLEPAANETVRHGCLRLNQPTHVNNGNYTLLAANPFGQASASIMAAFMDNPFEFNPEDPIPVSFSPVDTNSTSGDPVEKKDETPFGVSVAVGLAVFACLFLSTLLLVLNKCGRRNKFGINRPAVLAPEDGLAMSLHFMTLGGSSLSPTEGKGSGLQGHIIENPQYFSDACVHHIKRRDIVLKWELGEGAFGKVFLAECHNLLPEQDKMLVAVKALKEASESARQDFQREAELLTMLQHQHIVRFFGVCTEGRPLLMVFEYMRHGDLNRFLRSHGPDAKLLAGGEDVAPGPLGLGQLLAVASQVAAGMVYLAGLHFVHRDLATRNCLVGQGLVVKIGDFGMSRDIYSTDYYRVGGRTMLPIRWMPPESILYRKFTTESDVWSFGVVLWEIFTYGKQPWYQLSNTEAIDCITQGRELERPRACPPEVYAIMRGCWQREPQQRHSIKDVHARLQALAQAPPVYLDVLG
Mitogen-activated protein kinase 1, sequence (P28482 whole entry): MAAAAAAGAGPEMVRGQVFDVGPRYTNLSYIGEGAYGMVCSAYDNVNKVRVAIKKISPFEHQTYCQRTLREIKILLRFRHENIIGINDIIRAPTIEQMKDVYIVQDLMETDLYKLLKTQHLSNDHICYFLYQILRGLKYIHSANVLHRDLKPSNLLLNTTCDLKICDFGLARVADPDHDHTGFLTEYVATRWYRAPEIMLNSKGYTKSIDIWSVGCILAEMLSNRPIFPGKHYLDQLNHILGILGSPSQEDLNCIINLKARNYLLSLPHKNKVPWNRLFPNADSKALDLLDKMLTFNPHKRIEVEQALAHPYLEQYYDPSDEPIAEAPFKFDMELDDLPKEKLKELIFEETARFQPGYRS

CN1CCN(c2ccc(OC(F)(F)F)c(Nc3ncc4c(n3)-c3c(c(C(N)=O)nn3CCO)CC4)c2)CC1 [ONVANSERTIB] showed a half-life [1] of 3.9 h, an Activity [2] of 64% and an F [3] of 63%. The Activity [4] was 114%, the IC50 [5] was 164 nM and the Activity [6] was 96%. The Cmax [7] was 600 nM, the Activity [8] was 146% and the IC50 [9] was > 10000 nM. It also gave an IC50 [10] of 429 nM, an IC50 [11] of 41 nM and a Vd [12] of 2.9 L/kg. For the same compound, the IC50 [13] was 39 nM, the clearance [14] was 39.4 mL/min/kg and the IC50 [15] was 16 nM. For the same compound, the AUC [16] was 14.1 µM·h, the Activity [17] was 126% and the IC50 [18] was 45 nM. The Activity [19] was 84%, the inhibition [20] was 40.2% and the IC50 [21] was 595 nM. The Activity [22] was 76%, the IC50 [23] was > 10000 nM and the IC50 [24] was 156 nM. The IC50 [25] was 35 nM, the IC50 [26] was 119 nM and the IC50 [27] was > 10000 nM. It also gave an IC50 [28] of 117 nM, an IC50 [29] of 43 nM and an IC50 [30] of 59 nM. It also gave an IC50 [31] of 224 nM and an Activity [32] of 13%.
